Lmaj promast: reduces viability of Leishmania major promastigotes | resazurin fluorescence viability | inhibition, % at 10 µM | actives 9% (n = 200,000) | AID 1063; in the data active means inhibition above about 50%;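 further: promastigotes grown with compound for 44 hours at 28 °C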
T cruzi repl: blocks replication of Trypanosoma cruzi; inhibition, % (concentration not given with the values); T. cruzi beta-gal in NIH3T3, luminescence, 90 h; actives 1.4% (n = 300,000); AID 1885;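 active means mean inhibition across valid replicates above about 55%, limit read from the data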;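 further: signal also drops with host cell toxicity which is not excluded here; 0% = plate median of DMSO wells and 100% = zero luminescence signal; higher percent means less beta-gal luminescence so fewer parasites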
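Assay system: NIH/3T3 fibroblasts plus reporter T. cruzi. Amount: NIH/3T3 cells, 5,000 per well. Buffer or medium: DMEM, 2% fetal bovine serum. Doses: compound pinned at 50 nL/well, DMSO. Schedule: ≥90 h infection period, 3 h prior cell attachment. Signal: luminescent β-galactosidase signal after 60 min lysis. Read-out: parasite load inhibition, %.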
Dynein cargo inh: dynein cargo transport inhibition. 3617.4 mouse cells, GR-EGFP nuclear translocation imaging; test concentration mostly 20 µM; stimulated with dexamethasone, 1 µM; hits give low values. z-score, hits read low. actives 0.47% (n = 220,000);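 active means plate z-score of nuclear minus cytoplasmic receptor signal below a set negative limit, without overly bright fluorescence or cell loss, cut at about -3.5 in these data, passing the limit was not always enough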;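 further: z-score of nuclear minus cytoplasmic ring GR-EGFP intensity difference per well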
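medium = tetracycline-free induction medium containing charcoal-stripped FBS | also added = 1.0 µM final dexamethasone stimulus | schedule = 48 h induction, 1 h compound, 30 min dex at 37 °C | technique = fixed, Hoechst-stained cells imaged at 10x for EGFP | measure = GR-EGFP nuclear translocation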
CHOP inh: blocks CHOP induction under ER stress. inhibition, % at 10 µM. CHO-K1 CHOP-promoter luciferase, tunicamycin-induced, 15-18 h. actives 3.8% (n = 220,000);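 active means compounds that reduced the stress-induced luciferase reporter signal by more than about 70% of percent inhibition, limit read from the data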;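 further: 0% = tunicamycin plus vehicle and 100% = wells without tunicamycin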
CHOP UPR activ: apoptotic UPR (CHOP) activation; actives 0.34% (n = 330,000); AID 449763; CHO-CHOP luciferase reporter, luminescence; percent of tunicamycin response over DMSO baseline; activation, % at 10 µM;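 active means at 10 µM dose, activation of 40% or more, normalized to positive control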;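 further: 100% = tunicamycin at 10 µg/mL and 0% = DMSO alone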
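Assay system: CHO cells with stable CHOP pathway luciferase reporter; Buffer or medium: F12 plus 10% serum; Times: 16-18 h cell attachment, then 6 h compound exposure, 37 °C; Signal: luciferase luminescence; Read-out basis: percent activation relative to tunicamycin control; Control set: tunicamycin high control, DMSO low control.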
UPR XBP1 act: adaptive UPR (XBP1) activation; activation, % at 20 µM; actives 0.33% (n = 330,000); CHO-XBP1 luciferase reporter, IRE1-XBP1 UPR activation, luminescence; percent of tunicamycin response, DMSO as zero;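 active means versus positive control, 20 µM dose yields 30% or more activation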;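 further: 100% = tunicamycin at 10 µg/mL and 0% = DMSO only wells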
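Assay system: IRE1-XBP1 luciferase reporter CHO line. Input: 1000 cells/well. Buffer or medium: F12 with 10% serum. Doses: 20 µM, 1% DMSO. Times: overnight seeding at 37 °C, 6 h compound treatment at 37 °C. Technique: Steady-Glo luciferase glow luminescence, 10 min after reagent addition.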
L major 1uM: L. major promastigote growth inhibition, 1 uM repeat; shares compounds with Lmaj promast; resazurin fluorescence, 48 h; inhibition, % at 1 µM; actives 13% (n = 1,100);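 active means inhibition above about 50% in both repeat tests, limit read from the data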
* = called active by the depositor. Shown is part of a subset that was picked to be rich in hits.

`COc1ccc(C2CC(c3ccc(Cl)cc3)Nc3nc(NC(=O)c4ccco4)nn32)cc1` (stereo unspecified) gave Lmaj promast 12, T cruzi repl 31, Dynein cargo inh -0.91 and CHOP inh -17.
For O=C(c1ccc2c(=O)n(Cc3ccccc3Cl)c(=S)[nH]c2c1)N1CCCC1 the results were T cruzi repl -13, CHOP UPR activ 0 and UPR XBP1 act -3.
`CCOC(=O)c1nc2cc3n(c(C)c-2c1C)C(C)C(C)=C3C` (stereo unspecified) gave Lmaj promast 67*, Dynein cargo inh 0.013, CHOP inh 4, CHOP UPR activ 0, UPR XBP1 act 1 and L major 1uM -12.
CCOc1ccc(NS(=O)(=O)c2ccc(NC(=O)[C@@H]3CCCC[C@@H]3C(=O)O)cc2)cc1 was read as Lmaj promast -8, T cruzi repl 0, Dynein cargo inh 1.1, CHOP inh 10, CHOP UPR activ -3 and UPR XBP1 act -2.
`CC[C@H](C)C(=O)O[C@H]1CCC=C2C=C[C@H](C)[C@H](CC[C@@H]3C[C@@H](O)CC(=O)O3)[C@H]21` gave Lmaj promast 76*, T cruzi repl -2, Dynein cargo inh -0.68, CHOP inh 33, CHOP UPR activ 3, UPR XBP1 act -5 and L major 1uM -6.
O=C(O)Cc1ccc2sc(-c3ccccc3)nc2c1 was read as Lmaj promast 72*, T cruzi repl -7, Dynein cargo inh 0.86, CHOP inh -2, CHOP UPR activ 5, UPR XBP1 act 1 and L major 1uM -6.
`Cc1ccc(-n2cc(CN(C)CCc3cn[nH]c3)c(-c3cccc(C)c3)n2)cc1` gave Lmaj promast 65*, T cruzi repl 29, Dynein cargo inh -0.86, CHOP inh 26, CHOP UPR activ 2, UPR XBP1 act 2 and L major 1uM -14.
`Cc1cccc(NC(=O)C2CCN(C(=O)N3CCOc4ccccc43)CC2)c1C` gave T cruzi repl -3, CHOP UPR activ 1 and UPR XBP1 act -3.
For CC(C)CCN(C)c1ccc(/C=N/n2cnnc2)cc1 the results were Lmaj promast 82*, T cruzi repl 29, Dynein cargo inh -0.78, CHOP inh 57, CHOP UPR activ 1, UPR XBP1 act 0 and L major 1uM -1.
For CC(=O)Oc1ccc2ccccc2c1C(NC(=O)Cc1ccccc1)c1ccccc1Cl (stereo unspecified) the results were Lmaj promast 55*, T cruzi repl 31, Dynein cargo inh -1.8, CHOP inh 30, CHOP UPR activ 2, UPR XBP1 act -1 and L major 1uM -23.
`Cc1onc(-c2ccccc2)c1-c1nnc(CN2CCN(S(=O)(=O)c3ccccc3)CC2)o1` gave CHOP UPR activ -1 and UPR XBP1 act -3.
`COc1cc2c3nnc(-c4ccc(F)cc4)c-3cn(Cc3ccc(F)cc3)c2cc1OC` gave Lmaj promast 97*, T cruzi repl 1, Dynein cargo inh -1.2, CHOP inh 18, CHOP UPR activ 1, UPR XBP1 act 3 and L major 1uM -17.
Screening COc1ccccc1CNc1nc2ccccc2n1CCN1CCCCC1 returned Lmaj promast 61*, T cruzi repl 27, Dynein cargo inh -0.45, CHOP inh 11, CHOP UPR activ 1, UPR XBP1 act -3 and L major 1uM 9.
`COC(=O)c1ccc(NC(=O)CCCN2C(=O)NC(C)(C)C2=O)cc1` gave CHOP UPR activ 1 and UPR XBP1 act -1.
For CC(=O)c1c(-c2ccc(C)cc2)nc2c3ccccc3ccn12 the results were Lmaj promast 59*, T cruzi repl 37, Dynein cargo inh -0.44, CHOP inh 34, CHOP UPR activ -1, UPR XBP1 act 1 and L major 1uM 43.

Compound activity from PubChem.
